Experimental data taken from ChEMBL document CHEMBL1142938 (J Med Chem, 2007).

These compounds were tested against T1, Adenosine receptor A1 (Homo sapiens, UniProt P30542) (assay: Displacement of [3H]CCPA from human recombinant adenosine A1 receptor expressed in CHO cells).
T1 sequence (P30542 whole entry): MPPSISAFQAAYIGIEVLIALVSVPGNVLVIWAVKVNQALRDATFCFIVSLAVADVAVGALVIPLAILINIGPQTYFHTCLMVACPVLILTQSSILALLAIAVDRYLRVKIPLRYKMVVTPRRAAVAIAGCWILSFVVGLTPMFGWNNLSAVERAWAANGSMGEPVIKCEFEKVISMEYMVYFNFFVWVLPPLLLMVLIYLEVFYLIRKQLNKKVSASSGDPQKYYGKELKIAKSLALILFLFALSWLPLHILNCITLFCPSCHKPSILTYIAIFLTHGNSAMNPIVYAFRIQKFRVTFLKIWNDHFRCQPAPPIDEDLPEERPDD
Type: cell-based
A Ki of 1380 nM was found for `CONc1nc(C#Cc2ccc(C)cc2)nc2c1ncn2[C@@H]1O[C@H](CO)[C@@H](O)[C@H]1O` in this work. A Ki of 58 nM was found for `CONc1nc(I)nc2c1ncn2[C@@H]1O[C@H](CO)[C@@H](O)[C@H]1O` in this work. A Ki of 255 nM was found for `CONc1nc(C#Cc2cccnc2)nc2c1ncn2[C@@H]1O[C@H](CO)[C@@H](O)[C@H]1O` in this work. A Ki of 437 nM was found for `CONc1nc(C#Cc2ccccn2)nc2c1ncn2[C@@H]1O[C@H](CO)[C@@H](O)[C@H]1O` in this work. A Ki of 2450 nM was found for `CONc1nc(C#Cc2cccc(C(F)(F)F)c2)nc2c1ncn2[C@@H]1O[C@H](CO)[C@@H](O)[C@H]1O` in this work. A Ki of 766 nM was found for `CONc1nc(C#Cc2ccc(CC#N)cc2)nc2c1ncn2[C@@H]1O[C@H](CO)[C@@H](O)[C@H]1O` in this work. A Ki of 1880 nM was found for `CCNC(=O)[C@H]1O[C@@H](n2cnc3c(NOC)nc(C#Cc4ccccc4)nc32)[C@H](O)[C@@H]1O` in this work. A Ki of 282 nM was found for `CONc1nc(C#CCCCC#N)nc2c1ncn2[C@@H]1O[C@H](CO)[C@@H](O)[C@H]1O` in this work.

These compounds were tested against Adenosine receptor A2a (Homo sapiens, UniProt P29274) (assay: Displacement of [3H]NECA from human recombinant adenosine A2A receptor expressed in CHO cells).
Chain of Adenosine receptor A2a (P29274 whole entry): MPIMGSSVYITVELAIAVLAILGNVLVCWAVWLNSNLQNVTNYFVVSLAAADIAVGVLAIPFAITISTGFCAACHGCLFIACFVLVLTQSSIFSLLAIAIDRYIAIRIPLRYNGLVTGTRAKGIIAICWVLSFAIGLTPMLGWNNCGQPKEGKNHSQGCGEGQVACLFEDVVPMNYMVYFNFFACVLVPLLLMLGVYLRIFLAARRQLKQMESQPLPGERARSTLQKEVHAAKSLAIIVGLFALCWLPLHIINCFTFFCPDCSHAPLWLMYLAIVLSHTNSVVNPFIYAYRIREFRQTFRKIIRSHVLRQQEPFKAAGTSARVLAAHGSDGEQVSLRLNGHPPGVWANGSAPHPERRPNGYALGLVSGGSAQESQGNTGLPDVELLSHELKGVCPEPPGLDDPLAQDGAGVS
Type: cell-based
Procedure, shortened: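 Competition binding with [3H]NECA at 30 nM on stably transfected CHO cells. Nonspecific binding defined with 1 mM theophylline. Dissociation constants (Ki) obtained by nonlinear curve fitting.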
A Ki of 35100 nM was found for `CONc1nc(C#Cc2ccc(C)cc2)nc2c1ncn2[C@@H]1O[C@H](CO)[C@@H](O)[C@H]1O` in this work. A Ki of 12400 nM was found for `CONc1nc(I)nc2c1ncn2[C@@H]1O[C@H](CO)[C@@H](O)[C@H]1O` in this work. A Ki of 12500 nM was found for `CONc1nc(C#Cc2cccnc2)nc2c1ncn2[C@@H]1O[C@H](CO)[C@@H](O)[C@H]1O` in this work. A Ki of 2960 nM was found for `CONc1nc(C#Cc2ccccn2)nc2c1ncn2[C@@H]1O[C@H](CO)[C@@H](O)[C@H]1O` in this work. A Ki of 8270 nM was found for `CONc1nc(C#Cc2cccc(C(F)(F)F)c2)nc2c1ncn2[C@@H]1O[C@H](CO)[C@@H](O)[C@H]1O` in this work. A Ki of 3080 nM was found for `CONc1nc(C#Cc2ccc(CC#N)cc2)nc2c1ncn2[C@@H]1O[C@H](CO)[C@@H](O)[C@H]1O` in this work. A Ki of 1820 nM was found for `CONc1nc(C#CCCCC#N)nc2c1ncn2[C@@H]1O[C@H](CO)[C@@H](O)[C@H]1O` in this work.

Each compound was assayed against T2, Adenosine receptor A3 (Homo sapiens, UniProt P0DMS8) (assay: Displacement of [3H]NECA from human recombinant adenosine A3 receptor expressed in CHO cells).
T2 sequence (P0DMS8 whole entry): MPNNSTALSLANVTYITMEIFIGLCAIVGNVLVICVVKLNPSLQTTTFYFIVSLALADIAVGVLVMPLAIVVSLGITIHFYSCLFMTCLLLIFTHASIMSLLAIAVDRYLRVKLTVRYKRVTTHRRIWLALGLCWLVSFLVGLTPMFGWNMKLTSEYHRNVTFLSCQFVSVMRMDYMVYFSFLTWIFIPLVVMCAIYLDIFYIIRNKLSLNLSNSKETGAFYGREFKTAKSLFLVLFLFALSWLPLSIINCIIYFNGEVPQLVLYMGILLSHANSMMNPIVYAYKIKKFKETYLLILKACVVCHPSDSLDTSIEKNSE
Type: cell-based
Procedure, shortened: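 [3H]NECA used at 10 nM as radioligand in competition experiments, stably transfected CHO cells. Nonspecific binding defined with 1 mM theophylline. Ki from nonlinear curve fitting.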
A Ki of 5.9 nM was found for `CONc1nc(C#Cc2ccc(C)cc2)nc2c1ncn2[C@@H]1O[C@H](CO)[C@@H](O)[C@H]1O` in this work. A Ki of 7.4 nM was found for `CONc1nc(I)nc2c1ncn2[C@@H]1O[C@H](CO)[C@@H](O)[C@H]1O` in this work. A Ki of 7.9 nM was found for `CONc1nc(C#Cc2cccnc2)nc2c1ncn2[C@@H]1O[C@H](CO)[C@@H](O)[C@H]1O` in this work. A Ki of 2.3 nM was found for `CONc1nc(C#Cc2ccccn2)nc2c1ncn2[C@@H]1O[C@H](CO)[C@@H](O)[C@H]1O` in this work. A Ki of 23 nM was found for `CONc1nc(C#Cc2cccc(C(F)(F)F)c2)nc2c1ncn2[C@@H]1O[C@H](CO)[C@@H](O)[C@H]1O` in this work. A Ki of 3.7 nM was found for `CONc1nc(C#Cc2ccc(CC#N)cc2)nc2c1ncn2[C@@H]1O[C@H](CO)[C@@H](O)[C@H]1O` in this work. A Ki of 3.5 nM was found for `CCNC(=O)[C@H]1O[C@@H](n2cnc3c(NOC)nc(C#Cc4ccccc4)nc32)[C@H](O)[C@@H]1O` in this work. A Ki of 4.1 nM was found for `CONc1nc(C#CCCCC#N)nc2c1ncn2[C@@H]1O[C@H](CO)[C@@H](O)[C@H]1O` in this work.

These compounds were tested against Adenosine receptors; A1 & A3 (Homo sapiens) (UniProt P30542+P0DMS8) (assay: Selectivity for human adenosine A3 receptor over human adenosine A1 receptor).
Type: protein assay
A Ratio Ki of 234 was found for `CONc1nc(C#Cc2ccc(C)cc2)nc2c1ncn2[C@@H]1O[C@H](CO)[C@@H](O)[C@H]1O` in this work. A Ratio Ki of 8 was found for `CONc1nc(I)nc2c1ncn2[C@@H]1O[C@H](CO)[C@@H](O)[C@H]1O` in this work. A Ratio Ki of 32 was found for `CONc1nc(C#Cc2cccnc2)nc2c1ncn2[C@@H]1O[C@H](CO)[C@@H](O)[C@H]1O` in this work. A Ratio Ki of 190 was found for `CONc1nc(C#Cc2ccccn2)nc2c1ncn2[C@@H]1O[C@H](CO)[C@@H](O)[C@H]1O` in this work. A Ratio Ki of 106 was found for `CONc1nc(C#Cc2cccc(C(F)(F)F)c2)nc2c1ncn2[C@@H]1O[C@H](CO)[C@@H](O)[C@H]1O` in this work. A Ratio Ki of 207 was found for `CONc1nc(C#Cc2ccc(CC#N)cc2)nc2c1ncn2[C@@H]1O[C@H](CO)[C@@H](O)[C@H]1O` in this work. A Ratio Ki of 69 was found for `CONc1nc(C#CCCCC#N)nc2c1ncn2[C@@H]1O[C@H](CO)[C@@H](O)[C@H]1O` in this work.

These compounds were tested against Adenosine receptors; A2a & A3 (Homo sapiens) (UniProt P0DMS8+P29274) (assay: Selectivity for human adenosine A3 receptor over human adenosine A2A receptor).
Type: protein assay
A Ratio Ki of 6000 was found for `CONc1nc(C#Cc2ccc(C)cc2)nc2c1ncn2[C@@H]1O[C@H](CO)[C@@H](O)[C@H]1O` in this work. A Ratio Ki of 1700 was found for `CONc1nc(I)nc2c1ncn2[C@@H]1O[C@H](CO)[C@@H](O)[C@H]1O` in this work. A Ratio Ki of 1600 was found for `CONc1nc(C#Cc2cccnc2)nc2c1ncn2[C@@H]1O[C@H](CO)[C@@H](O)[C@H]1O` in this work. A Ratio Ki of 1300 was found for `CONc1nc(C#Cc2ccccn2)nc2c1ncn2[C@@H]1O[C@H](CO)[C@@H](O)[C@H]1O` in this work. A Ratio Ki of 360 was found for `CONc1nc(C#Cc2cccc(C(F)(F)F)c2)nc2c1ncn2[C@@H]1O[C@H](CO)[C@@H](O)[C@H]1O` in this work. A Ratio Ki of 832 was found for `CONc1nc(C#Cc2ccc(CC#N)cc2)nc2c1ncn2[C@@H]1O[C@H](CO)[C@@H](O)[C@H]1O` in this work. A Ratio Ki of 444 was found for `CONc1nc(C#CCCCC#N)nc2c1ncn2[C@@H]1O[C@H](CO)[C@@H](O)[C@H]1O` in this work.

These compounds were tested against T3, Adenosine receptor A3 (Homo sapiens) (UniProt P0DMS8) (assay: Activity at human adenosine A3 receptor assessed as inhibition of forskolin-stimulated cAMP production in CHO cells).
T3 sequence (whole entry): T2 sequence (P0DMS8 whole entry)
Type: functional, cell-based
Set-up: concentration or dose not given beside the values
An Activity of 94% was found for `CONc1nc(C#Cc2ccccn2)nc2c1ncn2[C@@H]1O[C@H](CO)[C@@H](O)[C@H]1O` in this work. An Activity of 35% was found for `CCNC(=O)[C@H]1O[C@@H](n2cnc3c(NOC)nc(C#Cc4ccccc4)nc32)[C@H](O)[C@@H]1O` in this work.
